# Experimental data pooled from the literature.
# Lines come from different studies, so protocols differ.
# Target: Mitogen-activated protein kinase kinase kinase 3 (MAP3K3, Homo sapiens, UniProt Q99759)
# Sequence (Q99759 1-626, as in one of the studies): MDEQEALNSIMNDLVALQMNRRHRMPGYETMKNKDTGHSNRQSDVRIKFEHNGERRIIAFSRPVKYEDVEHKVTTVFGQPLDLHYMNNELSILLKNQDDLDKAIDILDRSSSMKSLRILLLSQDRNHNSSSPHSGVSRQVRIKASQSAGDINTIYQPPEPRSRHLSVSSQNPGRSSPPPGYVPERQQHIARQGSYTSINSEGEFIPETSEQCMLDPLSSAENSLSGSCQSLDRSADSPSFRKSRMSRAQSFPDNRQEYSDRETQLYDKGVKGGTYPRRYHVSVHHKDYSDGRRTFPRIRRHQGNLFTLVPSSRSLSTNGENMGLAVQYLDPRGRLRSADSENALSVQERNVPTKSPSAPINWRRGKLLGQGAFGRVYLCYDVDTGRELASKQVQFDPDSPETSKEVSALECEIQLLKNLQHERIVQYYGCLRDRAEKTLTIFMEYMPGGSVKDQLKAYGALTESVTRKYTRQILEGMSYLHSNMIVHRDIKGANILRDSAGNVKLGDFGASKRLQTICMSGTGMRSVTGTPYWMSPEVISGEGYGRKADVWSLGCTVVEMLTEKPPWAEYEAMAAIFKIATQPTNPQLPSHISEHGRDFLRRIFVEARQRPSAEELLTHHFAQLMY
SMILES,effect on,mode,method,concentration,quantity,value
Cn1cc(-c2cc(F)cc(N3CCn4c(cc5c4CCCC5)C3=O)c2CO)cc(Nc2ccc(N3CCN(C4COC4)CC3)cn2)c1=O,enzyme activity,inhibitor,,0.1 µM,inhibition,1%
Nc1ncc(-c2nc(N3CCOCC3)nc(N3CCOCC3)n2)c(C(F)F)n1,binding,,competition with immobilised ligand,10 µM,remaining binding,72%
COc1ncccc1-c1cnn2ccc(N3CCN(C(=O)OC(C)C)CC3)nc12,binding,,competition with immobilised ligand,1 µM,remaining binding,100%
CC(C)(C)c1cc(C=C(C#N)C#N)cc(Br)c1O,enzyme activity,inhibitor,,0.5 µM,remaining activity,118%
Cc1nn(C)cc1-c1nc2c(N3CCN(Cc4ccc(Cl)cc4)CC3)c(Cl)cnc2[nH]1,binding,,competition with immobilised ligand,1 µM,remaining binding,91%
Cn1cc(-c2cccc(N3CCc4c(sc5c4CC(C)(C)C5)C3=O)c2CO)cc(Nc2ccncn2)c1=O,enzyme activity,inhibitor,,1 µM,inhibition,3%
Cn1cncc1[C@@](O)(COc1ccc(C#N)cc1-c1ccc(OC(F)(F)F)cc1)c1ccc(C#N)cc1,cell-free assay,,competition with immobilised ligand,1 µM,remaining binding,81%
O=c1[nH]c2ccccc2n1C1CCN(Cc2ccc(-c3[nH]c4cc5ncnc5cc4nc3-c3ccccc3)cc2)CC1,cell-free assay,,,0.5 µM,remaining signal,101%
COCc1c(-c2cc3cc(C)cc(OC)c3s2)c2c(N)ncnn2c1CN1CCNC(=O)C1,cell-free assay,,competition with immobilised ligand,1 µM,inhibition,95.3%
